The structures appear in SMILES notation. ≈ marks a conversion by molar mass, not a printed value.

For orientation: MIC means the lowest concentration found to suppress growth. Low readings indicate a more susceptible organism, high ones a less susceptible organism.

The test system of experiment [1] is Salmonella typhimurium. Briefly: Antibacterial activity against Salmonella Typhimurium after 18 hrs at 37 degC by microdilution method. Type of experiment: functional, Salmonella enterica subsp. enterica serovar Typhimurium. The conditions noted are these: Salmonella enterica, in the assay text read “macrodilution” for “microdilution”. (In general: In broth dilution the organism is exposed to a series of concentrations in liquid medium.)

For experiment [2], the system named is Escherichia coli. Briefly: Antibacterial activity against Escherichia coli at 1 mg/disk after 18 hrs at 36 degC by disk diffusion method. Type of experiment: functional. In outline: (§1)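 Disk diffusion. Strains were subcultured in BHI for 18 h at 37 °C, then suspended in saline by McFarland to about […] CFU/mL. The suspension was mixed with sterile antibiotic agar at 40 °C and poured onto plates, and 6.0 mm paper disks were applied. Test compound stock was made in DMSO and diluted to several concentrations applied to disks. Chloramphenicol disks served as positive control and DMSO disks as negative control. Inhibition zone (mm) was read after 18 h at 36 °C.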
In general terms: A growth-free zone around the sample is the usual read-out of agar diffusion tests.

Experiment [3] concerns Escherichia coli. Briefly: Antibacterial activity against Escherichia coli after 18 hrs at 37 degC by microdilution method. Type of experiment: functional.
The test system of experiment [4] is Salmonella typhimurium. Briefly: Antibacterial activity against Salmonella Typhimurium at 1 mg/disk after 18 hrs at 36 degC by disk diffusion method. Format: functional, Salmonella enterica subsp. enterica serovar Typhimurium. In outline: as §1
For experiment [5], the system named is Streptococcus pyogenes. Briefly: Antibacterial activity against Streptococcus pyogenes after 18 hrs at 37 degC by microdilution method. Format: functional. The note with it: in the assay text read “macrodilution” for “microdilution”.
Experiment [6] concerns Staphylococcus aureus. Nature of the experiment: Antibacterial activity against Staphylococcus aureus after 18 hrs at 37 degC by microdilution method. Format: functional. The note with it: in the assay text read “macrodilution” for “microdilution”.
The subject of experiment [7] is Staphylococcus aureus. Nature of the experiment: Antibacterial activity against Staphylococcus aureus at 1 mg/disk after 18 hrs at 36 degC by disk diffusion method. Format: functional. In outline:
as §1

The subject of experiment [8] is Streptococcus pyogenes. Nature of the experiment: Antibacterial activity against Streptococcus pyogenes at 1 mg/disk after 18 hrs at 36 degC by disk diffusion method. Format: functional. The gist of the method:
as §1

The subject of experiment [9] is Staphylococcus aureus. Nature of the experiment: Antibacterial activity against Staphylococcus aureus at 30 ug/disk after 18 hrs at 36 degC by disk diffusion method. Type of experiment: functional. The conditions noted are these: read-out: IZ. The gist of the method: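 S. aureus subcultured in BHI medium 18 h at 37 °C, then suspended in saline per McFarland protocol; suspension mixed with sterile antibiotic agar at 40 °C and poured as plates. Paper disks (6.0 mm) loaded with DMSO-dissolved compound at graded concentrations; chloramphenicol disk positive control, DMSO disk negative control. Inhibition zone diameter (mm) read after 18 h at 36 °C.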

The subject of experiment [10] is Streptococcus pyogenes. Briefly: Antibacterial activity against Streptococcus pyogenes at 30 ug/disk after 18 hrs at 36 degC by disk diffusion method. Type of experiment: functional. The note with it: read-out: IZ. In outline: as §1
For experiment [11], the system named is Escherichia coli. Nature of the experiment: Antibacterial activity against Escherichia coli at 30 ug/disk after 18 hrs at 36 degC by disk diffusion method. The conditions noted are these: read-out: IZ. Type of experiment: functional. The gist of the method: as §1
Experiment [12] has as its system Salmonella typhimurium. Briefly: Antibacterial activity against Salmonella Typhimurium at 30 ug/disk after 18 hrs at 36 degC by disk diffusion method. Type of experiment: functional, Salmonella enterica subsp. enterica serovar Typhimurium. The note with it: Salmonella enterica, read-out: IZ. The gist of the method: as §1

Turning to `CC[C@H](/C=C/[C@@H](C)[C@H]1CC[C@H]2[C@@H]3C4=C[C@]5(C[C@@H](Cl)CC[C@]5(C)[C@H]3CC[C@]12C)NC(=O)N4)C(C)C`, the MIC in experiment [1] is 128 µg/mL (≈ 263 µM); in [3], 128 µg/mL (≈ 263 µM); in experiment [5] it was 128 µg/mL (≈ 263 µM); in experiment [6] it was 64 µg/mL (≈ 131 µM). Moreover, the “inhibition zone (IZ)” value in [2] came to 14.8 mm; in experiment [4] it was 14.4 mm; in experiment [7] it was 16.8 mm; in experiment [8], 15.2 mm.

For the compound `CC(C)CCC[C@@H](C)[C@H]1CC[C@H]2[C@@H]3CC=C4C[C@@H](O)CC[C@]4(C)[C@H]3CC[C@]12C` [CHOLESTEROL], the MIC in experiment [1], in experiment [3], in [5] and in [6] was 512 µg/mL (≈ 1320 µM) throughout. Besides, the “inhibition zone (IZ)” value in experiment [2] came to 9 mm; in experiment [4] it was 8.2 mm; in experiment [7], 9.2 mm; in experiment [8], 7.8 mm.

`CC[C@H](/C=C/[C@@H](C)[C@H]1CC[C@H]2[C@@H]3C4=C[C@]5(C[C@@H](Cl)CC[C@]5(C)[C@H]3CC[C@]12C)NC(=S)N4)C(C)C`: the MIC in experiment [1] was found to be 32 µg/mL (≈ 63.6 µM); in experiment [3], 32 µg/mL (≈ 63.6 µM); in experiment [5] it was 64 µg/mL (≈ 127 µM); in [6], 64 µg/mL (≈ 127 µM). For the same compound, the “inhibition zone (IZ)” value in [2] amounted to 20.7 mm; in experiment [4], 18.7 mm; in [7], 19.7 mm; in [8], 23.2 mm.

`O=C(N[C@H](CO)[C@H](O)c1ccc([N+](=O)[O-])cc1)C(Cl)Cl` [CHLORAMPHENICOL]: the zone of inhibition at 30 µg/disc in experiment [9] was 21 mm; in [10], 22.2 mm; in experiment [11], 20 mm; in experiment [12], 25.2 mm.

As to `CC[C@H](/C=C/[C@@H](C)[C@H]1CC[C@H]2[C@@H]3C4=C[C@]5(C[C@@H](OC(C)=O)CC[C@]5(C)[C@H]3CC[C@]12C)NC(=O)N4)C(C)C`, the MIC in experiment [1] worked out at 128 µg/mL (≈ 251 µM); in [3] it was 64 µg/mL (≈ 125 µM); in experiment [5], 128 µg/mL (≈ 251 µM); in [6] it was 64 µg/mL (≈ 125 µM). Besides, the “inhibition zone (IZ)” value in experiment [2] is 16.3 mm; in experiment [4], 15.2 mm; in experiment [7] it was 14.4 mm; in experiment [8], 12.4 mm.

With `CC[C@H](/C=C/[C@@H](C)[C@H]1CC[C@H]2[C@@H]3C4=C[C@]5(C[C@@H](OC(C)=O)CC[C@]5(C)[C@H]3CC[C@]12C)NC(=S)N4)C(C)C`, the MIC came to 32 µg/mL (≈ 60.7 µM) in experiment [1], 32 µg/mL (≈ 60.7 µM) in experiment [3], 64 µg/mL (≈ 121 µM) in experiment [5] and 32 µg/mL (≈ 60.7 µM) in [6]. In addition, the “inhibition zone (IZ)” value was 23.4 mm in experiment [2], 19.4 mm in experiment [4], 22.5 mm in experiment [7] and 21.6 mm in experiment [8].

(Values after ChEMBL document CHEMBL1154449, “Synthesis, characterization and in vitro antibacterial activity of thiourea and urea derivatives of steroids” (2008).)
